Compound activity deposited in PubChem by Broad Institute.
Many of the other results were omitted from the sample, so hits are more common in it than they were.
T cruzi intra – inhibitors of intracellular Trypanosoma cruzi; intracellular Trypanosoma cruzi in host cells, plate reader; activity score (inhibition), % at 5.01 µM; actives 4.9% (n = 22,000); in the data active = activity score above about 55%;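 note: parasites and compound incubated about four days before reading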
A1 apoptosis 2 – A1 inhibition read as caspase activation; caspase activation, % (no concentration beside the values); 24,000 tested, under 10 active; MEF A1-2A-BIM cells, caspase-Glo luminescence, 3 h; percent of clofoctol response, DMSO zero; in the data active = caspase activation above about 5.9%
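Evaluation: Caspase-3/7 activity from luminescence increase | Assay system: A1-2A-BIM mouse embryonic fibroblasts | Quantity: 2500 MEF cells/well | Medium: RPMI-1640 plus 10% FBS | Detection: Caspase-Glo 3/7 luminescence, 1 h at room temperature | Dosing: 50 nL compound per well, pinned | Timing: Cells settled overnight, compound exposure 3 h at 37 °C, 5% CO2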
INS-1E ATP HTS – preserves ATP levels in cytokine-treated INS-1E cells | actives 0.1% (n = 20,000) | INS-1E cytokine-induced death, ATP luminescence, 48 h; normalised: neutral wells 0, positive control 100 | AID 488910 | protection from cytokine-induced ATP loss, % at 10 µM;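 active = mean replicate protection from cytokine-induced ATP loss at least 50% and at least 75% of replicates each reaching 50%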
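Assay system – rat INS-1E insulinoma cell line · Quantity – 8000 cells per well · Buffer or medium – RPMI without phenol red, 5% FBS · Schedule – 48 h co-treatment, 10 min post-lysis read · Technique – luminescent ATP assay (CellTiter-Glo)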
Hits are given with their value.

How did C[C@@H]1CN([C@@H](C)CO)C(=O)Cc2cc(NC(=O)Nc3ccccc3)ccc2O[C@@H]1CN(C)Cc1ccc(-c2ccccc2)cc1 do in these assays?
T cruzi intra: 62.4; A1 apoptosis 2: inactive; INS-1E ATP HTS: inactive

What do the screens show for `C[C@@H]1CN([C@@H](C)CO)C(=O)c2cc(NS(=O)(=O)c3cccs3)ccc2O[C@@H]1CN(C)CC1CC1`?
T cruzi intra: inactive; A1 apoptosis 2: inactive; INS-1E ATP HTS: inactive

How did C[C@H](CO)N1C[C@H](C)[C@@H](CN(C)S(=O)(=O)c2ccc(Cl)cc2)Oc2ccc(NC(=O)Cc3cn(C)c4ccccc34)cc2CC1=O do in these assays?
A1 apoptosis 2: inactive

How did C[C@H]1CN([C@@H](C)CO)C(=O)Cc2cc(NS(=O)(=O)c3ccc(Cl)cc3)ccc2O[C@@H]1CN(C)Cc1ccc(-c2ccccc2)cc1 do in these assays?
T cruzi intra: 61; INS-1E ATP HTS: inactive

What do the screens show for `Cc1ccc(S(=O)(=O)Nc2ccc3c(c2)CC(=O)N([C@@H](C)CO)C[C@@H](C)[C@H](CN(C)Cc2ccc(C(F)(F)F)cc2)O3)cc1`?
A1 apoptosis 2: inactive

How did C[C@@H]1CN([C@@H](C)CO)C(=O)Cc2cc(NC(=O)Cc3cn(C)c4ccccc34)ccc2O[C@@H]1CN(C)Cc1ccc(C(F)(F)F)cc1 do in these assays?
T cruzi intra: 63; A1 apoptosis 2: inactive; INS-1E ATP HTS: inactive

Results for Cc1ccc(S(=O)(=O)N(C)C[C@@H]2Oc3ccc(NS(=O)(=O)c4ccc(F)cc4)cc3C(=O)N([C@H](C)CO)C[C@H]2C)cc1 ?
T cruzi intra: inactive; INS-1E ATP HTS: inactive

What do the screens show for `C[C@@H]1CN([C@@H](C)CO)C(=O)c2cccc(NS(=O)(=O)c3cccs3)c2O[C@@H]1CN(C)Cc1ccc(C(=O)O)cc1`?
T cruzi intra: inactive; A1 apoptosis 2: inactive; INS-1E ATP HTS: inactive

What do the screens show for `COc1ccc(CN(C)C[C@@H]2Oc3ccc(NC(=O)C4CC4)cc3CC(=O)N([C@H](C)CO)C[C@@H]2C)cc1`?
T cruzi intra: inactive; A1 apoptosis 2: inactive; INS-1E ATP HTS: inactive

How did C[C@H](CO)N1C[C@H](C)[C@@H](CN(C)Cc2ccccc2)Oc2ccc(NS(=O)(=O)c3ccc(F)cc3)cc2CC1=O do in these assays?
A1 apoptosis 2: inactive

Results for COc1ccc(CN(C)C[C@@H]2OCCCC[C@@H](C)Oc3ccc(NC(=O)Nc4ccc(C(F)(F)F)cc4)cc3C(=O)N([C@H](C)CO)C[C@@H]2C)cc1 ?
T cruzi intra: 62.8; INS-1E ATP HTS: inactive

Results for C[C@H]1CN([C@@H](C)CO)C(=O)Cc2cc(NC(=O)Cc3cn(C)c4ccccc34)ccc2O[C@H]1CN(C)Cc1ccc(Cl)c(Cl)c1 ?
T cruzi intra: 60; A1 apoptosis 2: inactive; INS-1E ATP HTS: inactive

How did COc1ccc(NC(=O)Nc2cccc3c2O[C@@H](CN(C)Cc2ccc(C(=O)Nc4ccccc4N)cc2)[C@H](C)CN([C@@H](C)CO)C3=O)cc1 do in these assays?
T cruzi intra: 77.4; INS-1E ATP HTS: inactive

Results for C[C@H](CO)N1C[C@H](C)[C@H](CN(C)Cc2ccc(-c3ccccc3)cc2)Oc2ccc(NC(=O)NC3CCCCC3)cc2CC1=O ?
T cruzi intra: inactive; INS-1E ATP HTS: inactive

How did C[C@H](CO)N1C[C@H](C)[C@H](CN(C)Cc2ccc(F)cc2)Oc2ncc(C#Cc3ccccc3)cc2C1=O do in these assays?
A1 apoptosis 2: inactive

Results for C[C@H](CO)N1C[C@H](C)[C@@H](CN(C)CC2CC2)Oc2ccc(NC(=O)Nc3cccc4ccccc34)cc2CC1=O ?
A1 apoptosis 2: inactive

Results for C[C@H](CO)N1C[C@H](C)[C@@H](CN(C)Cc2ccc(Cl)c(Cl)c2)Oc2c(NC(=O)Nc3cccc4ccccc34)cccc2C1=O ?
T cruzi intra: 67.9; A1 apoptosis 2: inactive; INS-1E ATP HTS: inactive

What do the screens show for `C[C@H](CO)N1C[C@H](C)[C@H](CN(C)Cc2ccc(-c3ccccc3)cc2)Oc2c(NC(=O)NC3CCCCC3)cccc2C1=O`?
T cruzi intra: 69.3; A1 apoptosis 2: inactive; INS-1E ATP HTS: inactive

Results for Cc1cc(C(=O)Nc2cccc3c2O[C@@H](CN(C)Cc2ccc(-c4ccccc4)cc2)[C@@H](C)CN([C@H](C)CO)C3=O)n(C)n1 ?
T cruzi intra: 63.9; A1 apoptosis 2: inactive; INS-1E ATP HTS: inactive

Results for C[C@@H]1CN([C@@H](C)CO)C(=O)c2cc(NC(=O)NC3CCCCC3)ccc2O[C@H]1CN(C)Cc1ccccc1 ?
T cruzi intra: inactive; A1 apoptosis 2: inactive; INS-1E ATP HTS: inactive

What do the screens show for `C[C@@H]1CCCCO[C@H](CN(C)Cc2ccc(C(F)(F)F)cc2)[C@@H](C)CN([C@@H](C)CO)C(=O)c2cc(NC(=O)Nc3ccc(F)cc3)ccc2O1`?
A1 apoptosis 2: inactive

How did C[C@H](CO)N1C[C@H](C)[C@@H](CN(C)Cc2ccc(C(=O)Nc3ccccc3N)cc2)Oc2ccc(N(C)C)cc2CC1=O do in these assays?
A1 apoptosis 2: inactive

What do the screens show for `C[C@@H]1CN([C@H](C)CO)C(=O)Cc2cc(NC(=O)Nc3cccc4ccccc34)ccc2O[C@H]1CN(C)Cc1ccc(Cl)c(Cl)c1`?
T cruzi intra: inactive; INS-1E ATP HTS: inactive

Results for C[C@H](CO)N1C[C@H](C)[C@H](CN(C)Cc2ccc(C(F)(F)F)cc2)Oc2c(NC(=O)Nc3ccc4c(c3)OCO4)cccc2C1=O ?
T cruzi intra: inactive; INS-1E ATP HTS: inactive

What do the screens show for `C[C@@H]1CCCCO[C@H](CN(C)C(=O)Nc2ccc(C(F)(F)F)cc2)[C@@H](C)CN([C@H](C)CO)C(=O)c2cc(NC(=O)C3CCCCC3)ccc2O1`?
T cruzi intra: 72.0; INS-1E ATP HTS: inactive

Results for C[C@H]1CN([C@@H](C)CO)C(=O)c2cccc(NC(=O)NC3CCCCC3)c2O[C@@H]1CN(C)Cc1ccc(-c2ccccc2)cc1 ?
T cruzi intra: inactive; A1 apoptosis 2: inactive; INS-1E ATP HTS: inactive

What do the screens show for `COc1ccc(NC(=O)Nc2ccc3c(c2)CC(=O)N([C@@H](C)CO)C[C@@H](C)[C@H](CN(C)Cc2ccc(C(F)(F)F)cc2)O3)cc1`?
A1 apoptosis 2: inactive

What do the screens show for `C[C@@H]1CCCCO[C@@H](CN(C)C(=O)CCCN(C)C)[C@H](C)CN([C@@H](C)CO)C(=O)c2cc(NC(=O)C3CCCCC3)ccc2O1`?
A1 apoptosis 2: inactive

What do the screens show for `C[C@@H]1CN([C@H](C)CO)C(=O)c2cc(NC(=O)Nc3ccc(C(F)(F)F)cc3)ccc2O[C@@H](C)CCCCO[C@@H]1CN(C)S(=O)(=O)c1ccc(Cl)cc1`?
A1 apoptosis 2: inactive

How did C[C@H]1CN([C@@H](C)CO)C(=O)c2cccc(NS(C)(=O)=O)c2O[C@@H]1CN(C)Cc1ccc2c(c1)OCO2 do in these assays?
T cruzi intra: inactive; A1 apoptosis 2: inactive; INS-1E ATP HTS: inactive

What do the screens show for `C[C@@H]1CN([C@@H](C)CO)C(=O)Cc2cc(NC(=O)Nc3ccc(F)cc3)ccc2O[C@@H]1CN(C)Cc1ccc(-c2ccccc2)cc1`?
T cruzi intra: 61.0; A1 apoptosis 2: inactive; INS-1E ATP HTS: inactive
